High-throughput results as filed in PubChem BioAssay.
Rows were chosen to be rich in hits. Some 1.7% of all compounds tested hit in one or more screens of this group.
Rce1 inh – inhibitors of yeast Ras-converting enzyme; Q03530; yeast membranes, quenched prenylated peptide cleavage fluorescence; calls only; actives 0.27% (n = 290,000); AID 2563;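 active = fall in fluorescence gain of 50% or more versus controls, with final raw signal at or below 3038400; inconclusive = same 50% fall but final raw signal above 3038400; inactive = fall in fluorescence gain under 50%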;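 note: plate controls were neutral control wells for no effect and wells lacking membranes for full effect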
RanGTP-Impb inh – disruptors of Ran-importin-beta complex formation – biochemical, FRET, CFP-Ran, YFP-importin-beta, homogeneous, primary screen; cell-free CFP-Ran/YFP-importin-beta FRET ratio; inhibition, % (concentration not given with the values); actives 1.1% (n = 300,000);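 active = more than half of the replicate wells show a fall in the fluorescence ratio signal beyond about 16%, limit read from the data, passing the limit was not always enough; inconclusive = exactly half of the replicate wells pass the set limit; inactive = fewer than half of replicates pass the limit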;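 note: 0% = DMSO wells and 100% = Ran loaded with GDP instead of GTP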
Runt-SMMHC FRET – inhibitors of human RUNX1 Runt domain binding to CBFb-SMMHC. inhibition, % at 20 µM. AID 1434. Cerulean-Runt/Venus-CBFb-SMMHC FRET ratio 530/480, 1 h. actives 0.74% (n = 220,000);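 active = mean inhibition across duplicate retests at 20 µM reaching about 50%, limit read from the data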;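 note: 0% = DMSO wells and 100% = wells with excess untagged CBFb-SMMHC; inhibitors lower the FRET ratio by blocking Runt binding to CBFb-SMMHC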
Target sequence (Q01196 whole entry, looked up, the tested form may be a part): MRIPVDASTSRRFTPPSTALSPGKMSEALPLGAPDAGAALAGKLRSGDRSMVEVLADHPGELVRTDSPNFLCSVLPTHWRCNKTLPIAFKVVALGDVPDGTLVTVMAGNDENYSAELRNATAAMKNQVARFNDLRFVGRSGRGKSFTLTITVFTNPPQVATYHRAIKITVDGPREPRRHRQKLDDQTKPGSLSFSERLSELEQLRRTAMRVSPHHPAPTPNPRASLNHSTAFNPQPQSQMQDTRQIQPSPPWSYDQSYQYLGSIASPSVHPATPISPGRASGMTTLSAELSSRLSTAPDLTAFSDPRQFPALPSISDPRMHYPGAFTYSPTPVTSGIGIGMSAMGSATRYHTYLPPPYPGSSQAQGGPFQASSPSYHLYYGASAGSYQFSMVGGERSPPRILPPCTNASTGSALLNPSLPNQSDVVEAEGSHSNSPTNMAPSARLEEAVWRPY
Target sequence (Q13951 whole entry, looked up, the tested form may be a part): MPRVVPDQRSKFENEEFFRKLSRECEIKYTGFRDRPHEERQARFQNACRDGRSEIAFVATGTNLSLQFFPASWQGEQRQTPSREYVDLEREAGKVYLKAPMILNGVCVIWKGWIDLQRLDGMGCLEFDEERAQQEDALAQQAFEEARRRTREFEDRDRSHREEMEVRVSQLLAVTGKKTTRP
Runt-CBFb FRET – inhibitors of human RUNX1 Runt domain binding to CBFb | Q01196+Q13951 | Cerulean-Runt/Venus-CBFb FRET ratio 530/480, 1 h | inhibition, % at 20 µM | actives 0.46% (n = 220,000) | AID 1496;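 active = inhibition over about 50% at 20 µM in the single-dose screen, limit read from the data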;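 note: 0% = DMSO wells and 100% = excess unlabeled CBFb competitor control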
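test system = Cerulean-Runt domain fusion protein, energy donor | probe or stimulus = Venus-CBFb binding partner, 100 nM | incubation = two 1 h room-temperature incubations shielded from light | detection = fluorescence energy transfer, 422 nm excitation, 530/480 nm emission | measure = loss of energy transfer signal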
Vif imaging – blocks HIV Vif function; actives 0.35% (n = 340,000); HEK293T cells, Vif self-association by quenched fluorescence, imaging, 24 h; AID 602346; inhibition, % at 7.49 µM; in the data active = inhibition above about 50%, passing the limit was not always enough; inconclusive = no clear call, values can overlap the other calls; inactive = below about 31%
An asterisk follows results filed as active; i = inactive; u = inconclusive; x = no result shown; + = active, no number.

SMILES	Rce1 inh	RanGTP-Impb inh	Runt-SMMHC FRET	Runt-CBFb FRET	Vif imaging
Cc1ccccc1CC(=O)Nc1ccon1	i	2.9	x	x	11.5
CCN(CC)C1=CC2=CC(=C(C#N)C#N)CCC2CC1 (stereo unspecified)	i	x	82.6*	4.2	1.4
CCOc1ccc(-c2c(C(=O)N/N=C/c3ccc(C)cc3)nnn2-c2nonc2N)cc1	i	3.5	2.7	3.5	-1.4
N#CC(C#N)=C1C=CC=CN1/C(=C\c1ccccc1)C(=O)c1cccs1	i	27.5*	40.5	23.9	-1.6
CC(=O)Oc1ccc2cc(-c3nc4ccccc4n3C)c(=O)oc2c1	x	147.1*	38.0	11.4	0.7
O=S(=O)(/N=C(/Nc1ccc(F)c(F)c1F)c1ccccc1)c1ccccc1	i	1.4	-0.2	-4.2	-20.8
O=C(NCc1ccccc1C(F)(F)F)c1cccc2c1C(=O)c1ccc(N3CCC(N4CCCCC4)CC3)cc1S2(=O)=O	x	x	x	x	75.1*
O=C(CSc1n[nH]c(-c2ccncc2)n1)Nc1ccc(Br)cc1	i	-3.6	x	x	-9.9
CC(=O)c1ccc(S(=O)(=O)N(C)CC(=O)N2CCCCCC2)cc1	i	2.7	x	x	-2.0
CCOc1cc(S(=O)(=O)N(Cc2ccccc2)Cc2ccccc2)c(OCC)cc1-n1cnnn1	+	1.7	-2.3	-4.2	-11.4
N=c1c(S(=O)(=O)c2ccc(F)cc2)cc2c(=O)n3ccccc3nc2n1CC1CCCO1 (stereo unspecified)	i	175.0*	x	x	-1.5
COCCOC(=O)C1=C(C)OC(N)=C(C#N)C1c1ccc2c(c1)OCO2 (stereo unspecified)	i	7.4	5.8	2.5	x
Cc1cccn2c(=O)c3cc(C(=O)NC4CCCCCC4)sc3nc12	i	18.6*	x	x	-4.1
C#CCOc1c(Cl)cc(C2C3=C(CCCC3=O)N(CC(=O)O)C3=C2C(=O)CCC3)cc1OC	i	126.8*	x	x	1.6
O=c1c(-c2ccccc2)c(O)c2ccccc2n1-c1ccccc1	+	-0.5	x	x	x
COc1ccc(/C=N/c2sc3c(c2C#N)CCN(Cc2ccccc2)C3)c(O)c1	i	4.2	44.4	46.1	x
CCOC(=O)N1CCN(C(=O)c2cn(CC)c3ccc(S(=O)(=O)N4CC(C)CC(C)C4)cc3c2=O)CC1 (stereo unspecified)	i	1.7	-4.7	-2.1	2.4
CSc1nc(NCCCO)c2c3c(sc2n1)CN(C)CC3	i	2.6	74.3	21.6	-8.4
O=C(N/N=C/c1cccs1)c1cc(-c2ccncc2)nc2ccccc12	i	5.6	0.1	-1.5	116.7*
COc1ccc(NC2=C(C(C)=O)C(c3ccccc3)C(C(C)=O)C(C)(O)C2)cc1 (stereo unspecified)	i	3.3	0.4	-0.4	7.2
CC(=O)N1CCc2c(sc(NC(=O)Cc3ccccc3)c2C#N)C1	i	-2.5	x	x	-5.3
COCCCNC(=S)N1CCCN(c2nc3c(C)c(C)ccc3cc2C#N)CC1	i	42.9*	x	x	14.3
O=C(CN(CCc1ccccc1)S(=O)(=O)c1ccc(Cl)cc1)N/N=C/c1ccccc1C(=O)O	i	20.4*	-6.7	-5.2	-4.1
Cc1nn2c3c(cnc2c1-c1ccc(Cl)cc1)C(=O)CC(c1ccco1)C3 (stereo unspecified)	i	19.0*	-186.0	-100.8	9.5
COc1ccccc1C(=O)Nc1ccnn1C1CCN(Cc2ccn[nH]2)CC1	i	1.5	x	x	x
SMILES	Rce1 inh	RanGTP-Impb inh	Runt-SMMHC FRET	Runt-CBFb FRET	Vif imaging
COc1ccc(NC(=O)C2Cc3c(-c4cccc(F)c4)ccnc3O2)cn1 (stereo unspecified)	x	x	x	x	-9.4
Cc1nc2c(sc3nc(N4CCOCC4)c4c(c32)CC(C)(C)OC4)c(-c2ccccc2)c1C(=O)O	i	23.4*	82.5	13.6	-4.4
O=[N+]([O-])c1cc(N=Nc2ccc3ccccc3c2)ccc1O	i	-7.6	x	x	14.8
N#CC1=C(N)Oc2c(ccc3ccccc23)C1c1cccs1 (stereo unspecified)	i	-14.5	-61.8	-15.6	x
COCCn1c(-c2cc(OC)c(OC)c(OC)c2)nc2nc3ccccc3nc21	x	x	1.7	1.4	x
Cc1ccc(C(C(=O)NCc2ccc(F)cc2)N(Cc2ccco2)C(=O)c2snc(C(N)=O)c2N)o1 (stereo unspecified)	i	7.5	x	x	57.8*
COC(=O)c1ccc(Oc2c(C)oc3cc(OCc4cnn(-c5ccccc5)c4)ccc3c2=O)cc1	i	0.9	2.8	1.1	9.6
CC1(C(=O)NS(=O)(=O)Cc2ccccc2)CCN1C(=O)Cc1cc(F)ccc1F (stereo unspecified)	x	x	x	x	-3.9
c1ccc2c(c1)nc(N1CCOCC1)c1nnnn12	i	u	19.8	11.5	1.2
COc1ccccc1CNC(=O)CSc1ccc(Br)cc1	i	2.6	1.1	-1.7	0.7
O=C(NCc1ccccc1)c1ccc(Cl)c(NC2=NC3CS(=O)(=O)CC3S2)c1 (stereo unspecified)	i	-2.0	x	x	59.9*
COc1ccccc1N/C=C(\C#N)c1nc2ccccc2[nH]1	i	5.7	2.8	1.0	-4.0
CC(=O)Nc1ccc(NC(=O)CSc2nnc(N)n2-c2ccccc2)cc1	x	x	x	x	3.6
Cc1ccc(S(=O)(=O)c2cc3c(=O)n4cccc(C)c4nc3n(CC3CCCO3)c2=N)cc1 (stereo unspecified)	x	x	37.9	112.3*	x
COc1ccccc1-n1c([S-])c(C(=O)Nc2ccccc2C(F)(F)F)[n+]2ccc(C(=O)NCCO)cc12	i	19.8*	2.5	6.3	-3.4
CCOC(=O)c1ccccc1NC(=O)COC(=O)CCNS(=O)(=O)c1ccccc1	i	u	x	x	x
CCOC(=O)C1=C(COC(=O)CCc2ccc(CC)cc2)NC(=O)NC1C (stereo unspecified)	x	x	x	x	7.9
CCCCOc1ccc(/C=N/NC(=O)c2nnn(-c3nonc3N)c2CN2CCCCCC2)cc1	i	27.5*	x	x	-1.2
Nc1nc2ccccc2n1C(=O)c1ccc(F)cc1	i	-2.1	1.6	-0.9	19.7
C#CCOc1ccc(C2C(C#N)=C(N)Oc3cc(O)ccc32)cc1 (stereo unspecified)	i	66.5*	x	x	0.7
CC1CCN(S(=O)(=O)c2ccc3c(c2)C(Cl)(Cl)C(=O)N3)CC1	x	x	x	x	6.6
O=C(NCc1ccco1)c1ccc2nc3sc4c(c3c(=O)n2c1)CCCC4	i	62.4*	63.3*	63.4*	x
CN1C2CCC1/C(=C\c1ccc(F)cc1)C(=O)/C2=C/c1ccc(F)cc1	i	2.3	0.5	0.8	-1.0
CC(Nc1ncnc2sccc12)c1ccccc1 (stereo unspecified)	i	27.8*	x	x	-5.0
Cn1nc(-c2ccc(Cl)cc2)c2cc(C(=O)NCCN3CCOCC3)sc21	i	136.4*	-4.1	3.1	-6.3
COc1cc(/C=C(\C#N)C(=O)NC(C)C)cc(Cl)c1O	i	-3.4	63.3*	32.9	15.1
Cc1ccc(-c2c(C(=O)N/N=C/c3cccc(Cl)c3)nnn2-c2nonc2N)cc1	+	2.3	x	x	-6.4
CCOc1cc(C2C3=C(CCCC3=O)N(CC(=O)O)C3=C2C(=O)CCC3)ccc1OC	i	-1.3	x	x	-4.0
COc1cc2c(cc1OC)C1(Nc3c-2c(Cc2ccccc2)nn3-c2ccccc2)C(=O)Nc2ccccc21 (stereo unspecified)	i	24.5*	-3.3	1.7	24.1
